Measured values reported in ChEMBL document CHEMBL1926614, “Substituted thiazoles V. synthesis and antitumor activity of novel thiazolo[2,3-b]quinazoline and pyrido[4,3-d]thiazolo[3,2-a]pyrimidine analogues” (2012).

How the values were obtained:
Assay type in all cases: functional
SNB-19 = experiment: Growth inhibition of human SNB19 cells at 10 uM after 48 hrs by coulter counting; details: SNB-19, 48 h, read-out: GI
Procedure, shortened: (§1)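 Single-dose primary screen across the full NCI 60-cell-line panel. Stocks were made in DMSO and diluted in PBS to a final DMSO below 1%. Cultures at 6 × 10⁴ cells/ml were run in duplicate wells alongside PBS/DMSO vehicle controls at 37 °C in humidified 5% CO₂. Data were expressed as percent growth of treated cells.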

LOX IMVI = experiment: Growth inhibition of human LOXIMVI cells at 10 uM after 48 hrs by coulter counting; details: read-out: GI; procedure, shortened: as §1
RPMI-8226 = experiment: Growth inhibition of human RPMI8226 cells at 10 uM after 48 hrs by coulter counting; details: RPMI-8226, 48 h, read-out: GI; procedure, shortened: as §1
NCI-H460 = experiment: Growth inhibition of human NCI-H460 cells at 10 uM after 48 hrs by coulter counting; details: NCI-H460, 48 h, read-out: GI; procedure, shortened: as §1
HL-60(TB) = experiment: Growth inhibition of human HL-60(TB) cells at 10 uM after 48 hrs by coulter counting; details: HL-60, 48 h, read-out: GI
Procedure, shortened: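 Test compound was dissolved in DMSO and diluted in phosphate-buffered saline to a final DMSO level below 1%. Dilutions were plated in duplicate with cell culture at 6 × 10⁴ cells/ml. Vehicle controls held PBS and DMSO at matching dilutions. Incubation was at 37 °C, humidified, under 5% CO₂. Data were reported as percent growth of treated cells.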

A549 = experiment: Growth inhibition of human A549 cells at 10 uM after 48 hrs by coulter counting; details: A549, 48 h, read-out: GI; procedure, shortened: as §1
A498 = experiment: Growth inhibition of human A498 cells at 10 uM after 48 hrs by coulter counting; details: A498, 48 h, read-out: GI; procedure, shortened: as §1
HCT-116 = experiment: Growth inhibition of human HCT116 cells at 10 uM after 48 hrs by coulter counting; details: HCT-116, 48 h, read-out: GI; procedure, shortened: as §1
SF-539 = experiment: Growth inhibition of human SF539 cells at 10 uM after 48 hrs by coulter counting; details: SF-539, 48 h, read-out: GI; procedure, shortened: as §1
HT-29 = experiment: Growth inhibition of human HT-29 cells at 10 uM after 48 hrs by coulter counting; details: HT-29, 48 h, read-out: GI; procedure, shortened: as §1
SK-MEL-5 = experiment: Growth inhibition of human SK-MEL-5 cells at 10 uM after 48 hrs by coulter counting; details: SK-MEL-5, 48 h, read-out: GI; procedure, shortened: as §1
MOLT-4 = experiment: Growth inhibition of human MOLT4 cells at 10 uM after 48 hrs by coulter counting; details: MOLT-4, 48 h, read-out: GI; procedure, shortened: as §1
M14 = experiment: Growth inhibition of human M14 cells at 10 uM after 48 hrs by coulter counting; details: M14, 48 h, read-out: GI; procedure, shortened: as §1
DU-145 = experiment: Growth inhibition of human DU145 cells at 10 uM after 48 hrs by coulter counting; details: DU-145, 48 h, read-out: GI; procedure, shortened: as §1
CAKI-1 = experiment: Growth inhibition of human Caki1 cells at 10 uM after 48 hrs by coulter counting; details: CAKI-1, 48 h, read-out: GI; procedure, shortened: as §1
UACC-257 = experiment: Growth inhibition of human UACC257 cells at 10 uM after 48 hrs by coulter counting; details: UACC-257, 48 h, read-out: GI
Procedure, shortened: (§2)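 Single-dose screen in the NCI 60 human tumor cell line panel (nine subpanels). Compounds dissolved in DMSO and diluted in phosphate buffered saline, keeping final DMSO below 1%. Added in duplicate wells to cells at 6 × 10⁴ cells/ml. Controls held PBS and DMSO at matching dilutions. Incubated at 37 °C, humidified, 5% CO₂. Reported as percent growth of treated cells.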

IGROV-1 = experiment: Growth inhibition of human IGROV1 cells at 10 uM after 48 hrs by coulter counting; details: IGROV-1, 48 h, read-out: GI; procedure, shortened: as §1
MCF7 = experiment: Growth inhibition of human MCF7 cells at 10 uM after 48 hrs by coulter counting; details: MCF7, 48 h, read-out: GI; procedure, shortened: as §1
MDA-MB-435 = experiment: Growth inhibition of human MDA-MB-435 cells at 10 uM after 48 hrs by coulter counting; details: MDA-MB-435, 48 h, read-out: GI; procedure, shortened: as §1
SK-MEL-28 = experiment: Growth inhibition of human SK-MEL-28 cells at 10 uM after 48 hrs by coulter counting; details: SK-MEL-28, 48 h, read-out: GI; procedure, shortened: as §1
EKVX = experiment: Growth inhibition of human EKVX cells at 10 uM after 48 hrs by coulter counting; details: read-out: GI; procedure, shortened: as §1
UACC-62 = experiment: Growth inhibition of human UACC62 cells at 10 uM after 48 hrs by coulter counting; details: UACC-62, 48 h, read-out: GI; procedure, shortened: as §2
HCC 2998 = experiment: Growth inhibition of human HCC2998 cells at 10 uM after 48 hrs by coulter counting; details: HCC 2998, 48 h, read-out: GI; procedure, shortened: as §1
NCI-H226 = experiment: Growth inhibition of human NCI-H226 cells at 10 uM after 48 hrs by coulter counting; details: NCI-H226, 48 h, read-out: GI; procedure, shortened: as §1
NCI-H23 = experiment: Growth inhibition of human NCI-H23 cells at 10 uM after 48 hrs by coulter counting; details: NCI-H23, 48 h, read-out: GI; procedure, shortened: as §1
KM12 = experiment: Growth inhibition of human KM12 cells at 10 uM after 48 hrs by coulter counting; details: KM12, 48 h, read-out: GI; procedure, shortened: as §1
CCRF-CEM = experiment: Growth inhibition of human CCRF-CEM cells at 10 uM after 48 hrs by coulter counting; details: read-out: GI; procedure, shortened: as §1
[1] = Growth inhibition of human NCI-322M cells at 10 uM after 48 hrs by coulter counting; details: read-out: GI; procedure, shortened: as §1
BT-549 = experiment: Growth inhibition of human BT549 cells at 10 uM after 48 hrs by coulter counting; details: BT-549, 48 h, read-out: GI; procedure, shortened: as §1
SF-295 = experiment: Growth inhibition of human SF295 cells at 10 uM after 48 hrs by coulter counting; details: SF-295, 48 h, read-out: GI; procedure, shortened: as §1
NCI-H522 = experiment: Growth inhibition of human NCI-H522 cells at 10 uM after 48 hrs by coulter counting; details: NCI-H522, 48 h, read-out: GI; procedure, shortened: as §1
U-251 = experiment: Growth inhibition of human U251 cells at 10 uM after 48 hrs by coulter counting; details: U-251, 48 h, read-out: GI; procedure, shortened: as §2
OVCAR-4 = experiment: Growth inhibition of human OVCAR4 cells at 10 uM after 48 hrs by coulter counting; details: OVCAR-4, 48 h, read-out: GI; procedure, shortened: as §1
UO-31 = experiment: Growth inhibition of human UO31 cells at 10 uM after 48 hrs by coulter counting; details: UO-31, 48 h, read-out: GI; procedure, shortened: as §2
SNB-75 = experiment: Growth inhibition of human SNB75 cells at 10 uM after 48 hrs by coulter counting; details: SNB-75, 48 h, read-out: GI; procedure, shortened: as §1
SF-268 = experiment: Growth inhibition of human SF268 cells at 10 uM after 48 hrs by coulter counting; details: SF-268, 48 h, read-out: GI; procedure, shortened: as §1
ACHN = experiment: Growth inhibition of human ACHN cells at 10 uM after 48 hrs by coulter counting; details: read-out: GI; procedure, shortened: as §1
K562 = experiment: Growth inhibition of human K562 cells at 10 uM after 48 hrs by coulter counting; details: K562, 48 h, read-out: GI; procedure, shortened: as §1
T47D = experiment: Growth inhibition of human T47D cells at 10 uM after 48 hrs by coulter counting; details: read-out: GI; procedure, shortened: as §2
SK-MEL-2 = experiment: Growth inhibition of human SK-MEL-2 cells at 10 uM after 48 hrs by coulter counting; details: SK-MEL-2, 48 h, read-out: GI; procedure, shortened: as §1
HOP-62 = experiment: Growth inhibition of human HOP62 cells at 10 uM after 48 hrs by coulter counting; details: HOP-62, 48 h, read-out: GI; procedure, shortened: as §1
NCI/ADR-RES = experiment: Growth inhibition of human NCI/ADR-RES cells at 10 uM after 48 hrs by coulter counting; details: read-out: GI; procedure, shortened: as §1

Structure (SMILES): C1=CN2C(=NC3=C(CCC/C3=C\c3ccccc3)C2c2ccccc2)S1 (configuration not stated)
- inhibition of growth at 10 µM (SNB-19): > 10%
- inhibition of growth at 10 µM (LOX IMVI): > 10%
- inhibition of growth at 10 µM (RPMI-8226): > 10%
- inhibition of growth at 10 µM (NCI-H460): > 10%
- inhibition of growth at 10 µM (HL-60(TB)): > 10%
- inhibition of growth at 10 µM (A549): > 10%
- inhibition of growth at 10 µM (A498): > 10%
- inhibition of growth at 10 µM (HCT-116): > 10%
- inhibition of growth at 10 µM (SF-539): > 10%
- inhibition of growth at 10 µM (HT-29): > 10%
- inhibition of growth at 10 µM (SK-MEL-5): > 10%
- inhibition of growth at 10 µM (MOLT-4): > 10%
- inhibition of growth at 10 µM (M14): > 10%
- inhibition of growth at 10 µM (DU-145): > 10%
- inhibition of growth at 10 µM (CAKI-1): > 10%
- inhibition of growth at 10 µM (UACC-257): > 10%
- inhibition of growth at 10 µM (IGROV-1): > 10%
- inhibition of growth at 10 µM (MCF7): > 10%
- inhibition of growth at 10 µM (MDA-MB-435): > 10%
- inhibition of growth at 10 µM (SK-MEL-28): > 10%
- inhibition of growth at 10 µM (EKVX): > 10%
- inhibition of growth at 10 µM (UACC-62): > 10%
- inhibition of growth at 10 µM (HCC 2998): > 10%
- inhibition of growth at 10 µM (NCI-H226): > 10%
- inhibition of growth at 10 µM (NCI-H23): > 10%
- inhibition of growth at 10 µM (KM12): > 10%
- inhibition of growth at 10 µM (CCRF-CEM): > 10%
- inhibition of growth at 10 µM [1]: > 10%
- inhibition of growth at 10 µM (BT-549): > 10%
- inhibition of growth at 10 µM (SF-295): > 10%
- inhibition of growth at 10 µM (NCI-H522): > 10%
- inhibition of growth at 10 µM (U-251): > 10%
- inhibition of growth at 10 µM (OVCAR-4): > 10%
- inhibition of growth at 10 µM (UO-31): 21.4%
- inhibition of growth at 10 µM (SNB-75): > 10%
- inhibition of growth at 10 µM (SF-268): > 10%
- inhibition of growth at 10 µM (ACHN): > 10%
- inhibition of growth at 10 µM (K562): > 10%
- inhibition of growth at 10 µM (T47D): > 10%
- inhibition of growth at 10 µM (SK-MEL-2): > 10%
- inhibition of growth at 10 µM (HOP-62): > 10%
- inhibition of growth at 10 µM (NCI/ADR-RES): > 10%
